Data published in ChEMBL document CHEMBL1165897, “Design, synthesis, characterization, and antibacterial activity of {5-chloro-2-[(3-substitutedphenyl-1,2,4-oxadiazol-5-yl)-methoxy]-phenyl}-(phenyl)-methanones” (2010).
In brackets after ≈: the same amount, converted by molar mass.

Legend:
Bacillus subtilis [1] = experiment: Antibacterial activity against Bacillus subtilis NCIM 2063; ATCC 6633 at […] after 24 hrs by agar cup plate method; format: functional, NCIM 2063; ATCC6633; conditions: ATCC6633, 24 h, read-out: IZ
In short: (§1)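 Agar cup plate diffusion: test compounds at 100 µg/mL in 20% water in DMSO placed in bores cut in agar plates seeded with each organism, alongside standard drugs; incubated 37 °C for 24 h, then zone of inhibition around the bore measured. Values are the average of three experiments.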

Staphylococcus aureus [2] = experiment: Antibacterial activity against Staphylococcus aureus NCIM 2079; ATCC 6538P at […] after 24 hrs by agar cup plate method; format: functional, NCIM 2079; ATCC6538P; design: dose or concentration left out as unconfirmed; conditions: ATCC6538P, read-out: IZ
Escherichia coli [3] = experiment: Antibacterial activity against Escherichia coli NCIM 2065; ATCC 8739 at […] after 24 hrs by agar cup plate method; format: functional; conditions: ATCC 8739, 24 h, read-out: IZ; in short: as §1
Bacillus subtilis [4] = experiment: Antibacterial activity against Bacillus subtilis NCIM 2063; ATCC 6633 after 24 hrs by microtitration method; format: functional, NCIM 2063; ATCC6633; conditions: ATCC6633, 24 h
In short: (§2)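 Microtitration assay using the same isolates as the cup plate test; MIC taken as the lowest concentration of test sample or antibiotic giving no visible growth.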

Staphylococcus aureus [5] = experiment: Antibacterial activity against Staphylococcus aureus NCIM 2079; ATCC 6538P after 24 hrs by microtitration method; format: functional; conditions: ATCC6538P; in short: as §2
Escherichia coli [6] = experiment: Antibacterial activity against Escherichia coli NCIM 2065; ATCC 8739 after 24 hrs by microtitration method; format: functional; conditions: ATCC 8739, 24 h; in short: as §2
Klebsiella pneumoniae = experiment: Antibacterial activity against Klebsiella pneumoniae NCIM 2957; ATCC 11298 after 24 hrs by microtitration method; format: functional; conditions: ATCC 11298, 24 h; in short: as §2

| Compound | zone of inhibition at 100000 µg/mL (Bacillus subtilis [1]) | zone of inhibition (Staphylococcus aureus [2]) | zone of inhibition at 100000 µg/mL (Escherichia coli [3]) | MIC (Bacillus subtilis [4]) | MIC (Staphylococcus aureus [5]) | MIC (Escherichia coli [6]) | MIC (Klebsiella pneumoniae) |
| --- | --- | --- | --- | --- | --- | --- | --- |
| O=C(c1ccccc1)c1cc(Cl)ccc1OCc1nc(-c2ccc(F)c(Cl)c2)no1 | 19 mm | 17 mm | 16 mm | 29.8 µg/mL (≈ 67.2 µM) | 30.6 µg/mL (≈ 69 µM) | 30.8 µg/mL (≈ 69.5 µM) | 39.6 µg/mL (≈ 89.3 µM) |
| COc1cc(-c2noc(COc3ccc(Cl)cc3C(=O)c3ccccc3)n2)ccc1F | 19 mm | 18 mm | 17 mm | 29.8 µg/mL (≈ 67.9 µM) | 30 µg/mL (≈ 68.4 µM) | 30.6 µg/mL (≈ 69.7 µM) | 30.8 µg/mL (≈ 70.2 µM) |
| Cc1cc(F)c(-c2noc(COc3ccc(Cl)cc3C(=O)c3ccccc3)n2)cc1F | 27 mm | 25 mm | 19 mm | 21.5 µg/mL (≈ 48.8 µM) | 22.4 µg/mL (≈ 50.8 µM) | 29.8 µg/mL (≈ 67.6 µM) | 30.6 µg/mL (≈ 69.4 µM) |
| Cc1cc(-c2noc(COc3ccc(Cl)cc3C(=O)c3ccccc3)n2)ccc1F | 17 mm | 15 mm | 20 mm | 30.6 µg/mL (≈ 72.4 µM) | 40 µg/mL (≈ 94.6 µM) | 29.6 µg/mL (≈ 70 µM) | 30 µg/mL (≈ 70.9 µM) |
| CC(C)c1ccc(-c2noc(COc3ccc(Cl)cc3C(=O)c3ccccc3)n2)cc1 | 14 mm | 15 mm | 11 mm | 40.6 µg/mL (≈ 93.8 µM) | 39.6 µg/mL (≈ 91.5 µM) | 60.8 µg/mL (≈ 140 µM) | 62 µg/mL (≈ 143 µM) |
| O=C(c1ccccc1)c1cc(Cl)ccc1OCc1nc(-c2ccc(I)cc2)no1 | 16 mm | 13 mm | 10 mm | 30.8 µg/mL (≈ 59.6 µM) | 41.6 µg/mL (≈ 80.5 µM) | 62.2 µg/mL (≈ 120 µM) | 46 µg/mL (≈ 89 µM) |
| CCOc1ccc(-c2noc(COc3ccc(Cl)cc3C(=O)c3ccccc3)n2)cc1 | 13 mm | 19 mm | 11 mm | 42.2 µg/mL (≈ 97 µM) | 29.8 µg/mL (≈ 68.5 µM) | 59.4 µg/mL (≈ 137 µM) | 40 µg/mL (≈ 92 µM) |
| O=C(c1ccccc1)c1cc(Cl)ccc1OCc1nc(-c2ccc(F)cc2)no1 | 15 mm | 14 mm | 16 mm | 39.6 µg/mL (≈ 96.9 µM) | 40.6 µg/mL (≈ 99.3 µM) | 30.8 µg/mL (≈ 75.3 µM) | 42 µg/mL (≈ 103 µM) |
| O=C(c1ccccc1)c1cc(Cl)ccc1OCc1nc(-c2ccccc2)no1 | 14 mm | 9 mm | 10 mm | 41 µg/mL (≈ 105 µM) | 68 µg/mL (≈ 174 µM) | 64.2 µg/mL (≈ 164 µM) | 62 µg/mL (≈ 159 µM) |
| CC1(C)S[C@@H]2[C@H](NC(=O)[C@H](N)c3ccccc3)C(=O)N2[C@H]1C(=O)O [AMPICILLIN] | 32 mm | 31 mm | 30 mm | 3.28 µg/mL (≈ 9.39 µM) | 3.36 µg/mL (≈ 9.62 µM) | 3.88 µg/mL (≈ 11.1 µM) | 4 µg/mL (≈ 11.4 µM) |
